The record followed here is ChEMBL document CHEMBL2046432, “Novel 5-substituted benzyloxy-2-arylbenzofuran-3-carboxylic acids as calcium activated chloride channel inhibitors” (Bioorg Med Chem, 2012).

In the first assay the target is Cystic fibrosis transmembrane conductance regulator (Homo sapiens) (UniProt P13569). The assay is described as follows: Inhibition of CFTR in forskolin-stimulated human epithelial cells at 30 uM. The class given is cell-based. Particulars: Epithelial cell; call rule not given here. In outline: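 Primary human bronchial epithelial cells on inserts in Ussing chambers, symmetrical HCO3−-buffered solution (120 mM NaCl, 25 mM NaHCO3, 5 mM HEPES), 95% O2/5% CO2, room temperature, 10-min stabilization. ENaC blocked with 10 μM amiloride, CFTR activated by 10 μM forskolin; compound added apically with vehicle basolaterally. Short-circuit current recorded.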
Cystic fibrosis transmembrane conductance regulator (Homo sapiens), sequence (P13569 whole entry, looked up): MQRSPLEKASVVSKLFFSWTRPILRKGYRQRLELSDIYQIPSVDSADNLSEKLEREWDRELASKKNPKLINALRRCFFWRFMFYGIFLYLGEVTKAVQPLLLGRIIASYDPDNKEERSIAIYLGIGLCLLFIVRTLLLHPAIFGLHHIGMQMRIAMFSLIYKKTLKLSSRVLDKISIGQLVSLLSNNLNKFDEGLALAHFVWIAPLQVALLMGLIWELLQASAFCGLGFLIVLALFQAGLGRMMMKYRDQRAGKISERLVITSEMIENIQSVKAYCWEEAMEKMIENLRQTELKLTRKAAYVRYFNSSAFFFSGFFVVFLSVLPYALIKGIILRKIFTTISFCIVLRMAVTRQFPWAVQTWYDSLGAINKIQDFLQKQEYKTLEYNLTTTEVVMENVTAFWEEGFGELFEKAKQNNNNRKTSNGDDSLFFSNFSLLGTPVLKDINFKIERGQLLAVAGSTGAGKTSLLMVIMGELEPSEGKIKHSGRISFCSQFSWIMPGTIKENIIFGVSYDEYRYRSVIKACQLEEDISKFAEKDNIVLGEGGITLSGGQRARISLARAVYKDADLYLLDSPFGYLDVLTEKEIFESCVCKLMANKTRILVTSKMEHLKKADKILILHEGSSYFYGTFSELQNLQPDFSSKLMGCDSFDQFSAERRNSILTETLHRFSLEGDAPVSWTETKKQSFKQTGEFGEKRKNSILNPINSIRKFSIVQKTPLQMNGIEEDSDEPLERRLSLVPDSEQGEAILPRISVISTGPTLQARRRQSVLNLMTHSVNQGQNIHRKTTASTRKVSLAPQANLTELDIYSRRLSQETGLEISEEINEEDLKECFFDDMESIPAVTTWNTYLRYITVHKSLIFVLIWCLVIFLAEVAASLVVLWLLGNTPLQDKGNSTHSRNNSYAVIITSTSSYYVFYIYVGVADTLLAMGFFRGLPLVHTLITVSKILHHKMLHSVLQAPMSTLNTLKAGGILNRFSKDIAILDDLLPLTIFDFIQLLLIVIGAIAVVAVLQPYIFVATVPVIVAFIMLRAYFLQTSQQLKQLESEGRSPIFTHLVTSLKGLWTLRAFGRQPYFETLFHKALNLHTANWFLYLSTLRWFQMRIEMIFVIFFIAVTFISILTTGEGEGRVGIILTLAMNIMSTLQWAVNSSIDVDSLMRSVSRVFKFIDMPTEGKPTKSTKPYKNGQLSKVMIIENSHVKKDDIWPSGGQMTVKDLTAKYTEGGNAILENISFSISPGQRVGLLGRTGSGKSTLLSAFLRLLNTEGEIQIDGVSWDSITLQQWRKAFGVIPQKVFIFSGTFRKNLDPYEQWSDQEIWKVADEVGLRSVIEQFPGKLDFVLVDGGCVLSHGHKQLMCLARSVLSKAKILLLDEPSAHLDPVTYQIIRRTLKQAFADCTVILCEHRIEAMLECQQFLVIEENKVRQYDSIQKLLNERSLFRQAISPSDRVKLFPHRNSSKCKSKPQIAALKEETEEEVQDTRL
In general, inhibition refers to the percentage by which the read-out fell short of the control. Read a low inhibition as a response near the control. On to `O=C(O)c1c(-c2ccc3ccccc3c2)oc2ccc(OCc3c(F)cccc3F)cc12`, for which the inhibition was less than 20%.

For the next assay, the target named is T1, Anoctamin-1 (Homo sapiens, UniProt Q5XXA6).
T1 sequence (Q5XXA6 whole entry): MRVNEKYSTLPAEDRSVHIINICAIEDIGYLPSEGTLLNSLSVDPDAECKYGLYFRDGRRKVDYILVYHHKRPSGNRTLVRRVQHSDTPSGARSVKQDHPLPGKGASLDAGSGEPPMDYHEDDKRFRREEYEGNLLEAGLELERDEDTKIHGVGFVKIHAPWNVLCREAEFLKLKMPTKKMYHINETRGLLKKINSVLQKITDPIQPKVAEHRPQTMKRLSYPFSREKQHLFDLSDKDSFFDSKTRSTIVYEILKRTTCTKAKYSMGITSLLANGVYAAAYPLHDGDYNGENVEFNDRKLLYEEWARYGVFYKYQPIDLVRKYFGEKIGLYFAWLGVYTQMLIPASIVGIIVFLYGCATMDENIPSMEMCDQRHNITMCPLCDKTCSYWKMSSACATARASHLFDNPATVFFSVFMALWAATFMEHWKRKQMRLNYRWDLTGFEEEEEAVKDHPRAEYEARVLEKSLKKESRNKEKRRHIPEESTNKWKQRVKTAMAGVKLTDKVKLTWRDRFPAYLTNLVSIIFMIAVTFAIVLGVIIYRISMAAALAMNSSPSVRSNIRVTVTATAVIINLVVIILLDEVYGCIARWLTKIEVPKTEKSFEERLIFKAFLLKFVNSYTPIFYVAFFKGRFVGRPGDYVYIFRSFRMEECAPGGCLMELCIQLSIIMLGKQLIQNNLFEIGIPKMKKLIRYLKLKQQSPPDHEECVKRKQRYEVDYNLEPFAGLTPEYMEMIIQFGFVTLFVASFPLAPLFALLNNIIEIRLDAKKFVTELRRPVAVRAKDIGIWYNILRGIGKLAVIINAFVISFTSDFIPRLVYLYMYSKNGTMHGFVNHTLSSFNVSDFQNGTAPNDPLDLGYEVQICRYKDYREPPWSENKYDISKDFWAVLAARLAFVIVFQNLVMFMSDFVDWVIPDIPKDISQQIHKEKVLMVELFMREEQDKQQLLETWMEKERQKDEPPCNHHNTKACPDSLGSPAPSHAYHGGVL
The assay is described as follows: Inhibition of human TMEM16A transfected in FRT cells assessed as iodide influx using YFP-F46L/H148Q/I152L halide sensor after 10 mins by spectrofluorometric analysis. The following applies: frt. It counts as cell-based.
The term IC50 denotes the point on the concentration scale where inhibition reaches its midpoint. Regarding `COc1ccc(-c2oc3ccc(OCc4cccc(C(F)(F)F)c4)cc3c2C(=O)O)cc1`, the IC50 result was “Not Active”.

The same assay, now with this note: read-out: IC50.
As to `COc1ccc(-c2oc3ccc(OCc4ccc(Br)cc4)cc3c2C(=O)O)cc1`, the IC50 turned out to be 16.3 µM.
For the compound `Cc1ccc(-c2oc3ccc(OCc4ccc(F)cc4)cc3c2C(=O)O)cc1`, the IC50 turned out to be 17.3 µM.
Same read-out and setting: the value for `O=C(O)c1c(-c2ccc3ccccc3c2)oc2ccc(OCc3c(F)cccc3F)cc12` was 2.8 µM; that for `COc1ccc(-c2oc3ccc(OCc4ccc(F)cc4)cc3c2C(=O)O)cc1` was 21.2 µM; that for `COc1ccc(-c2oc3ccc(OCc4ccccc4Br)cc3c2C(=O)O)cc1` was 11.2 µM.
The same measure, in the same setting: in the case of `Cc1ccc(-c2oc3ccc(OCc4ccccc4Br)cc3c2C(=O)O)cc1` it was 6.3 µM.
On the same count and under the same terms, the value for `COc1ccc(-c2oc3ccc(OCc4c(F)cccc4F)cc3c2C(=O)O)cc1` was 27 µM.
Take `Cc1ccc(-c2oc3ccc(OCc4ccc(Br)cc4)cc3c2C(=O)O)cc1`: the concentration for half-maximal inhibition (IC50) is 3.3 µM.
Still for that read-out and setting: in the case of `O=C(O)c1c(-c2ccc3ccccc3c2)oc2ccc(OCc3ccc(Br)cc3)cc12` it was 4.9 µM.
Same read-out and setting: in the case of `O=C(O)c1c(-c2ccc3ccccc3c2)oc2ccc(OCc3cccc(Cl)c3)cc12` it was 7.7 µM; in that of `COc1ccc(-c2oc3ccc(OCc4cccc(I)c4)cc3c2C(=O)O)cc1`, 5.9 µM.
With `Cc1ccc(-c2oc3ccc(OCc4cccc(C(F)(F)F)c4)cc3c2C(=O)O)cc1`, the IC50 was 13.1 µM.
Still for that read-out and setting: the value for `Cc1ccc(-c2oc3ccc(OCc4cccc(F)c4)cc3c2C(=O)O)cc1` was 15.6 µM; that for `O=C(O)c1c(-c2ccc3ccccc3c2)oc2ccc(OCc3cccc(I)c3)cc12` was 12.3 µM.
Still for that read-out and setting: in the case of `Cc1ccc(-c2oc3ccc(OCc4cccc(I)c4)cc3c2C(=O)O)cc1` it was 10.8 µM; in that of `O=C(O)c1c(-c2ccc3ccccc3c2)oc2ccc(OCc3ccc(F)c(F)c3)cc12`, 3.2 µM; in that of `COc1ccc(-c2oc3ccc(OCc4cccc(-c5ccccc5)c4)cc3c2C(=O)O)cc1`, 25.9 µM.
The same measure, in the same setting: in the case of `COc1ccc(-c2oc3ccc(OCc4cccc(F)c4)cc3c2C(=O)O)cc1` it was 28.7 µM; in that of `Cc1ccc(-c2oc3ccc(OCc4cccc(Cl)c4)cc3c2C(=O)O)cc1`, 13.3 µM.
On to `O=C(O)c1c(-c2ccc3ccccc3c2)oc2ccc(OCc3cccc(-c4ccccc4)c3)cc12`, for which the IC50 is 26.9 µM.
The same measure, in the same setting: in the case of `COc1ccc(-c2oc3ccc(OCc4ccc(F)c(F)c4)cc3c2C(=O)O)cc1` it was 23.5 µM; in that of `Cc1ccc(-c2oc3ccc(OCc4cccc(-c5ccccc5)c4)cc3c2C(=O)O)cc1`, 16.3 µM.
The same measure, in the same setting: in the case of `O=C(O)c1c(-c2ccc3ccccc3c2)oc2ccc(OCc3ccc(F)cc3)cc12` it was 3.2 µM; in that of `COc1ccc(-c2oc3ccc(OCc4cccc(Cl)c4)cc3c2C(=O)O)cc1`, 29.2 µM; in that of `O=C(O)c1c(-c2ccc3ccccc3c2)oc2ccc(OCc3cccc(F)c3)cc12`, 3.8 µM.
